Experimental data published in ChEMBL document CHEMBL3862030, “Identification of the minimum PAR4 inhibitor pharmacophore and optimization of a series of 2-methoxy-6-arylimidazo[2,1-b][1,3,4]thiadiazoles” (Bioorg Med Chem Lett, 2016).
One block for each compound: values may come before it. Active and inactive are the calls of the source. No cut-off for these calls is given here.

Key:
[1] = Fraction unbound in human plasma at 5 uM after 4 hrs by equilibrium dialysis method; assay type: ADME, cell-free
[2] = Intrinsic clearance in human liver microsomes at 1 uM preincubated for 5 mins followed by NADPH addition measured after 3 to 45 mins by LC/MS/MS analysis; assay type: ADME; conditions: read-out: CLH
Platelet [3] = assay: Antiplatelet activity in human platelets assessed as inhibition of activating peptide-induced aggregation at 100 to 316 nM preincubated for 20 mins followed by activating peptide addition measured for 10 mins by aggregometer; assay type: functional, cell-based; conditions: 316 nM to 1 uM, in the assay text read “316 nM to 1 uM” for “100 to 316 nM”
In short: (§1)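 Aggregation was monitored for 10 min, with final % aggregation taken at that point. Data are means±SEM of at least three independent experiments, compared to controls by paired t-test.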

[4] = Lipophilicity, log P of the compound; assay type: physicochemical; conditions: octanol/water
[5] = Intrinsic clearance in rat liver microsomes at 1 uM preincubated for 5 mins followed by NADPH addition measured after 3 to 45 mins by LC/MS/MS analysis; assay type: ADME; conditions: read-out: CLH
Platelet [6] = assay: Antiplatelet activity in human platelets assessed as inhibition of gamma thrombin-induced aggregation at 316 nM to 3.16 uM preincubated for 20 mins followed by gamma thrombin addition measured for 10 mins by aggregometer; assay type: functional, cell-based; in short: as §1
[7] = Fraction unbound in rat plasma at 5 uM after 4 hrs by equilibrium dialysis method; assay type: ADME, cell-free
[8] = target: T1, Proteinase-activated receptor 4 (Homo sapiens) (UniProt Q96RI0); conditions: 31.6 to 316 nM
T1 sequence (whole entry): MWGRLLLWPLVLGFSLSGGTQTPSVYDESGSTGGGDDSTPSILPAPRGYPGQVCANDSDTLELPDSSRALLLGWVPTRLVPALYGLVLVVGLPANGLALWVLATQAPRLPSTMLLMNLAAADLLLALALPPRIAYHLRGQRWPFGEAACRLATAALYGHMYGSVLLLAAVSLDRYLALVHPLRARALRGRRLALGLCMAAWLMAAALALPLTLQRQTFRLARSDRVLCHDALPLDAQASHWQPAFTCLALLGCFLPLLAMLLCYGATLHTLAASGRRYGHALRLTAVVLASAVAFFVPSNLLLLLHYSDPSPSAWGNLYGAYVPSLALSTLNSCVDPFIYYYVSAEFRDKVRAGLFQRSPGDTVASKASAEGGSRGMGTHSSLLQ

[9] = target: T2, Proteinase-activated receptor 4 (Homo sapiens, UniProt Q96RI0); assay: Antagonist activity at PAR4 in human platelets assessed as inhibition of activating peptide-induced PAC1 binding response preincubated for 20 mins followed by agonist addition for 20 mins by FITC-based flow cytometric analysis
T2 sequence (Q96RI0 whole entry): T1 sequence (whole entry)
In short: (§2)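 Human platelets were activated with 200 μM PAR4-AP. The read-outs were PAC-1 binding and P-selectin exposure, measured by flow cytometry.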

Platelet [10] = assay: Antiplatelet activity in human platelets assessed as inhibition of activating peptide-induced aggregation at 316 to 1000 nM preincubated for 20 mins followed by activating peptide addition measured for 10 mins by aggregometer; assay type: functional, cell-based; in short: as §1
[11] = target: T1, Proteinase-activated receptor 4 (Homo sapiens); conditions: 31.6 to 1000 nM
[12] = target: T3, Proteinase-activated receptor 1 (Homo sapiens, UniProt P25116); assay: Antagonist activity at PAR1 in human platelets assessed as inhibition of activating peptide-induced P-selectin activation
T3 sequence (P25116 whole entry): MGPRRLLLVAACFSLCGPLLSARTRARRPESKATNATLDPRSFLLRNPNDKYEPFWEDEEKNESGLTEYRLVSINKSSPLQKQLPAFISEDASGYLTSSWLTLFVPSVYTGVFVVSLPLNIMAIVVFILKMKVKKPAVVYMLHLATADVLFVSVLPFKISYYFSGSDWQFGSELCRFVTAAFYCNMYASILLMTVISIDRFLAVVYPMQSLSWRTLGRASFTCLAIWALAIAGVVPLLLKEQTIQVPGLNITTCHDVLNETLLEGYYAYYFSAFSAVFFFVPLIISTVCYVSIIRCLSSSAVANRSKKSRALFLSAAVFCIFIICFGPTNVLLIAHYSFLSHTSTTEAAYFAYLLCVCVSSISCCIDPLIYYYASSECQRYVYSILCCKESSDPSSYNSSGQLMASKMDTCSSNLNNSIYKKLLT

[13] = target: T2, Proteinase-activated receptor 4; assay: Antagonist activity at PAR4 in human platelets assessed as inhibition of gamma-thrombin-induced P-selectin activation
In short: (§3)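 Human platelets were stimulated with γ-thrombin at 100 nM. Activation was read by flow cytometry as PAC-1 binding and P-selectin surface expression.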

[14] = target: T3, Proteinase-activated receptor 1; assay: Antagonist activity at PAR1 in human platelets assessed as inhibition of activating peptide-induced PAC1 binding response
[15] = target: T1, Proteinase-activated receptor 4 (Homo sapiens); assay: Ratio of IC50 for PAR4 in human platelets assessed as inhibition of gamma-thrombin-induced PAC1 binding response to IC50 for PAR4 in human platelets assessed as inhibition of activating peptide-induced PAC1 binding response
[16] = target: T2, Proteinase-activated receptor 4; assay: Antagonist activity at PAR4 in human platelets assessed as inhibition of gamma-thrombin-induced PAC1 binding response preincubated for 20 mins followed by agonist addition for 20 mins by FITC-based flow cytometric analysis; in short: as §3
Platelet [17] = assay: Antiplatelet activity in human platelets assessed as inhibition of gamma thrombin-induced aggregation at 10 uM preincubated for 20 mins followed by gamma thrombin addition measured for 10 mins by aggregometer; assay type: functional, cell-based; in short: as §1
[18] = target: T2, Proteinase-activated receptor 4; assay: Antagonist activity at PAR4 in human platelets assessed as inhibition of activating peptide-induced P-selectin activation; in short: as §2
[19] = target: T2, Proteinase-activated receptor 4; assay: Antagonist activity at PAR4 (unknown origin) assessed as inhibition of gamma-thrombin-induced receptor activation
[20] = target: T2, Proteinase-activated receptor 4; assay: Antagonist activity at PAR4 (unknown origin) assessed as inhibition of activating peptide-induced receptor activation
[21] = Fraction unbound in rat plasma; assay type: ADME, cell-free
[22] = Fraction unbound in human plasma; assay type: ADME, cell-free

SMILES: COc1nn2cc(-c3ccc(OC(F)(F)F)cc3)nc2s1
Fu [1]: 0.006 to 0.014
CLint scaled at 1 µM [2]: 13.6 to 19.9 mL/min/kg
inhibition (Platelet [3]): Active
logP [4]: > 4
CLint scaled at 1 µM [5]: 46.3 to 58.3 mL/min/kg
inhibition (Platelet [6]): Active
Fu [7]: 0.006 to 0.014
inhibition [8]: Active

SMILES: CNc1nn2cc(-c3c(F)cccc3F)nc2s1
IC50 [9]: > 10000 nM

SMILES: COc1nn2cc(-c3cc4cc(OC(F)(F)F)ccc4n3C)nc2s1
inhibition (Platelet [10]): Active
IC50 [12]: > 10000 nM
IC50 [13]: 1000 nM
IC50 [14]: > 10000 nM
Ratio IC50 [15]: 50
IC50 [16]: 1000 nM
IC50 [9]: 20 to 21 nM
inhibition (Platelet [17]): Active
IC50 [18]: 20 nM

SMILES: COc1nn2cc(-c3cc(C(F)(F)F)cc(C(F)(F)F)c3)nc2s1
IC50 [16]: 5620 nM

SMILES: COc1nn2cc(-c3ccc(C)cc3)nc2s1
IC50 [9]: 57.2 nM

SMILES: COc1nn2cc(-c3ccc(C(F)(F)F)cc3)nc2s1
Fu [1]: 0.006 to 0.014
CLint scaled at 1 µM [2]: 13.6 to 19.9 mL/min/kg
inhibition (Platelet [3]): Active
logP [4]: > 4
CLint scaled at 1 µM [5]: 46.3 to 58.3 mL/min/kg
inhibition (Platelet [6]): Active
Fu [7]: 0.006 to 0.014
inhibition [8]: Active

SMILES: COc1nn2cc(-c3cc4ccccc4o3)nc2s1
IC50 [19]: 58.8 nM
IC50 [20]: 1.69 nM

SMILES: COc1nn2cc(-c3ccc(C#N)cc3)nc2s1
IC50 [9]: 937 nM

SMILES: COc1cc(OCc2csc(-c3ccccc3)n2)c2cc(-c3cn4nc(OC)sc4n3)oc2c1
fraction unbound [21]: < 0.001
fraction unbound [22]: < 0.001

SMILES: COc1nn2cc(-c3ccc(OC(F)F)cc3)nc2s1
IC50 [16]: 2540 nM

SMILES: COc1nn2cc(-c3ccc(S(C)(=O)=O)cc3)nc2s1
IC50 [9]: 1200 nM

SMILES: COc1nn2cc(-c3ccccc3[N+](=O)[O-])nc2s1
IC50 [9]: 4840 nM

SMILES: CN(C)c1nn2cc(-c3c(F)cccc3F)nc2s1
IC50 [9]: 3400 nM

SMILES: COc1ccc(-c2cn3nc(OC)sc3n2)cc1
IC50 [9]: 592 nM

Second part, led by results:

IC50 [9]: 757 nM
SMILES: COc1nn2cc(-c3ccccc3)nc2s1

IC50 [9]: 675 nM
SMILES: COc1nn2cc(-c3cccc(F)c3)nc2s1

IC50 [9]: > 10000 nM
SMILES: COc1nn2cc(-c3cccc([N+](=O)[O-])c3)nc2s1

Fu [1]: 0.006 to 0.014
CLint scaled at 1 µM [2]: 13.6 to 19.9 mL/min/kg
logP [4]: > 4
CLint scaled at 1 µM [5]: 46.3 to 58.3 mL/min/kg
Fu [7]: 0.006 to 0.014
inhibition [11]: Active
SMILES: COc1nn2cc(-c3ccc(Cl)cc3)nc2s1
inhibition (Platelet [10]): Active
inhibition (Platelet [6]): Active

IC50 [9]: > 10000 nM
SMILES: COc1nn2cc(-c3ccc(O)cc3)nc2s1

IC50 [16]: > 10000 nM
IC50 [9]: 72.8 nM
SMILES: COc1nn2cc(-c3cccc(Cl)c3)nc2s1

IC50 [9]: 437 nM
SMILES: COc1nn2cc(-c3ccccc3Cl)nc2s1
